Screening data deposited in PubChem BioAssay by several laboratories.
Sampled rows, rich in hits. Any-hit rate of the full collection: about 12%.
Lmaj promast: reduces viability of Leishmania major promastigotes; resazurin fluorescence viability; inhibition, % at 10 µM; 200,000 compounds, 9% hits; AID 1063; in the data active = inhibition above about 50%;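 note: promastigotes grown with compound for 44 hours at 28 °C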
CHOP inh: blocks CHOP induction under ER stress | CHO-K1 CHOP-promoter luciferase, tunicamycin-induced, 15-18 h | inhibition, % at 10 µM | 220,000 compounds, 3.8% hits | AID 2732;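 active = compounds that reduced the stress-induced luciferase reporter signal by more than about 70% of percent inhibition, limit read from the data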;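 note: 0% = tunicamycin plus vehicle and 100% = wells without tunicamycin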
MT stabilizer: microtubule stabilization, imaging screen | HeLa tubulin immunostaining HCS, 24 h; share of cells brighter than vehicle mean+2SD | % tubulin-high responders, % at 10 µM | 200,000 compounds, 0.83% hits | AID 2205;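 active = plate Z-score above 3 for both tubulin-high and condensed-nucleus cell shares, with cell loss under 80%, at 10 µM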;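 note: anti alpha tubulin signal scored within the nucleus-defined area of each cell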
Dynein cargo inh: dynein cargo transport inhibition | 3617.4 mouse cells, GR-EGFP nuclear translocation imaging; test concentration mostly 20 µM; stimulated with dexamethasone, 1 µM; stronger effect = lower value | 220,000 compounds, 0.47% hits | z-score, hits read low;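 active = plate z-score of nuclear minus cytoplasmic receptor signal below a set negative limit, without overly bright fluorescence or cell loss, cut at about -3.5 in these data, passing the limit was not always enough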;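 note: z-score of nuclear minus cytoplasmic ring GR-EGFP intensity difference per well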
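Buffer or medium: Induction medium lacking tetracycline, stripped serum | Also added: Dexamethasone agonist, 1.0 µM final, for 30 min | Timing: 48 h induction, 1 h compound, 30 min dex at 37 °C | Detection: Formaldehyde fixation, Hoechst nuclear stain, 10x automated fluorescence imaging | Measure: Nuclear versus cytoplasmic GR-EGFP signal, averaged per well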
Autophagy HCS: autophagy modulation, high-content screen; MEF GFP-LC3 puncta imaging; test concentration mostly 10 µM; calls only at 10 µM (by protocol); 190,000 compounds, 0.98% hits;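 active = percentage of spot-positive cells more than 3 SD above its plate mean, without a fluorescence outlier flag or 80% toxicity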;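 note: spot-positive cell cutoff set from DMSO-treated cells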
bCat nuc transl: alters nuclear translocation of beta-catenin in HeLa cells | immunofluorescence imaging | nuclear translocation activity, % at 5 µM | 190,000 compounds, 0.3% hits | AID 1665;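 active = nuclear translocation activity above 50% at 5 µM, with a well cell count of 50 or more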;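 note: per-cell ratio of nuclear to cytoplasmic median beta-catenin stain intensity; plate controls were DMSO negative control for no effect and GSK-3 inhibitor IX positive control for full effect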
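Technique: fluorescence imaging of beta-catenin antibody stain plus DAPI / Material: human HeLa cell line / Incubation: compound treatment 24 h, 37°C, 5% CO2 / Read-out basis: % activation of per-cell nuclear versus cytoplasmic median beta-catenin signal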
Numbers without * were called inactive; i = inactive; / = no result given; + = active, no number.

SMILES	Lmaj promast	CHOP inh	MT stabilizer	Dynein cargo inh	Autophagy HCS	bCat nuc transl
Cc1ccc(Cn2c(=N)n(CC(O)COc3ccccc3)c3ccccc32)cc1 (centres undefined)	100.5*	37.1	2.4	-0.665	+	/
CCC(C)(C)NC(=O)C(c1cccn1C)N(Cc1ccccc1)C(=O)Cn1nnc2ccccc21 (centres undefined)	43.9	50.5	3.5	-0.202	i	-1.7
c1cncc(C(c2nnnn2C2CCCCC2)N2CCN3CCCC3C2)c1 (centres undefined)	-7.2	2.4	3.0	-0.338	i	-2.0
COc1cc(NC(=O)CN(C)C2CCCCC2)c(C)cc1[N+](=O)[O-]	3.0	24.2	3.4	-0.0388	i	2.2
COc1cc(/C=C2\N=C(c3ccccc3)NNC2=O)cc(OC)c1OC	/	34.8	/	0.896	/	64.6*
COc1ccc(/C=N/N2CCOCC2)cc1Cn1nc(C)c([N+](=O)[O-])c1C	/	-11.3	/	-0.153	/	-0.8
CCOC(=O)C1CCCN(CCCc2ccccc2)C1 (centres undefined)	50.5*	-0.9	1.3	-0.64	i	-4.2
CNC(=O)c1[nH]cnc1C(=O)Nc1ccc(C)cc1	1.1	4.6	3.4	-0.326	i	/
COc1ccccc1NC(=O)C(=O)N(c1cccnc1)C(C(=O)NC(C)(C)C)c1ccccc1F (centres undefined)	25.1	-1.0	1.5	-0.338	i	0.4
CCCCS/C(=C(/C#N)C(N)=O)c1cc2c([nH]1)CCCC2	50.7*	34.9	11.9*	-1.51	i	4.2
CCOC(=O)c1ccccc1Nc1cn(C(C)=O)c2ccccc12	47.7	/	2.8	1.17	+	/
CCOc1ccc(/C=N/Nc2nc(N3CCCC3)nc(N3CCCC3)n2)cc1OC	13.8	-9.1	2.2	0.262	i	-1.0
CCOC(=O)/C(N=Nc1sc(C(=O)OC)c(C)c1C(=O)OCC)=C(\O)CCl	-9.1	8.0	1.7	-1.31	i	-1.1
COc1ccc(Cl)c(N2CCN(CCCNC(=O)Nc3ccc(C)cc3)CC2)c1	21.6	83.4*	3.9	0.637	+	-0.9
CC(C)CN(CC(C)C)S(=O)(=O)N1CCC(C(=O)NCc2cccs2)CC1	-1.8	31.9	6.0	-0.337	i	-0.7
C#C[C@]1(O)CC[C@H]2[C@@H]3CCc4cc(OC)ccc4[C@H]3CC[C@@]21C	0.3	70.1*	5.4	0.856	+	1.4
Cn1c(SCc2ccccn2)nnc1-c1ccccc1	-7.1	10.7	2.4	-0.0134	i	-1.1
c1cc2c3c(cccc3c1)C(N1CCCCCC1)=N2	32.4	38.7	2.6	0.235	i	0.8
Cc1ccc(C)c(NC(=O)C(Sc2ncnc3ccccc23)c2ccccc2)c1 (centres undefined)	73.0*	33.1	4.6	0.377	i	3.1
Cc1cc(C(=O)c2ccc(C(C)(C)C)cc2)c(NC(=O)CCl)s1	96.3*	31.2	2.8	-2.01	i	0.2
CCOC(=O)c1ccc(Oc2nc(N(C)C)nc(N(C)C)n2)cc1	-0.6	71.3*	0.8	2.06	i	2.1
Cc1cc(NC(=O)CN2C(=O)NC3(CCCCC3C)C2=O)no1 (centres undefined)	58.1*	2.2	1.8	0.684	i	0.5
COc1ccc(-c2csc3nc(C)nc(N4CCN(C(C)=O)CC4)c23)cc1OC	6.6	12.0	2.5	-1.29	i	-2.5
NNc1nc2c(F)cc(F)cc2s1	95.2*	10.8	1.6	0.357	i	-0.3
CCC(=O)Nc1ccc(/C(C)=N\NS(=O)(=O)c2ccc(C)cc2)cc1	-4.3	24.0	4.5	-0.506	i	-2.2
SMILES	Lmaj promast	CHOP inh	MT stabilizer	Dynein cargo inh	Autophagy HCS	bCat nuc transl
Oc1c(N=NC(=S)Nc2ccccc2F)c2ccccc2n1Cc1ccccc1Cl	84.2*	-7.3	3.4	1.1	i	3.3
O=C(O/N=C1\CCCCC1c1ccc([N+](=O)[O-])cc1[N+](=O)[O-])c1c(F)cccc1F (centres undefined)	62.0*	20.7	1.2	-0.775	i	/
CSc1ccccc1NC(=O)CN(C)CC(=O)Nc1ccccc1F	-5.3	14.2	2.1	-0.934	i	2.5
S=C(NCc1cccnc1)Nc1ccc(Cl)c(Cl)c1	98.1*	-4.8	2.1	0.921	i	0.9
COc1ccc(-c2ccc(-c3noc(-c4ccccc4)n3)c(OC)n2)cc1	-3.0	-4.4	1.8	0.261	i	-0.5
CCCC(=O)Nc1nc2ccc(OCC)cc2s1	14.9	9.0	4.7	0.271	/	2.0
Cc1ccc(CN(Cc2cc3cccc(C)c3[nH]c2=O)C(=S)NCCCN(C)C)cc1	61.8*	18.7	2.4	-0.556	i	0.5
COc1cc2[nH]c(=O)n(C3CCCCC3)c(=O)c2cc1OC	50.2*	11.4	3.2	-1.28	i	1.2
COc1ccc(-c2n[nH]c3c2C(c2ccc(OC)c(OC)c2)N(c2ccccc2)C3=O)cc1 (centres undefined)	96.5*	17.2	1.5	1.64	i	/
Cc1onc(-c2c(F)cccc2Cl)c1C(=O)OCC(=O)NC(c1ccccc1)c1ccccc1	10.9	62.6	0.7	-0.338	i	-3.2
COc1ccc(NC(=O)c2cc([N+](=O)[O-])ccc2N2CCCC2)cc1	-3.4	-3.4	2.7	-0.0873	i	5.3
COc1ccccc1NC(=S)N1CCN(Cc2ccc3c(c2)OCO3)CC1	96.0*	30.1	1.7	1.29	i	1.2
CCCCCCCC(=O)NC(Nc1ccc(S(N)(=O)=O)cc1)C(Cl)(Cl)Cl (centres undefined)	-1.9	56.6	1.8	-0.528	i	-1.6
OCCC1CN(Cc2cccn2-c2ccccn2)CCN1Cc1ccccc1 (centres undefined)	-1.5	3.0	2.4	-0.563	i	1.4
Cc1ccc(C)c2[nH]c(=O)c(CN(CCCN(C)C)C(=O)NCc3ccccc3)cc12	/	-1.8	/	/	/	0.7
O=C(Cn1cnc2sc(-c3ccccc3)cc2c1=O)NCc1ccco1	1.8	/	27.1*	-1.02	i	6.7
Cc1ccc(Nc2cc(C)nn2-c2nc(C)cc(=O)[nH]2)cc1	100.5*	/	13.3	-0.185	/	1.7
CC(C)CC(N)C(=O)OCc1ccc([N+](=O)[O-])cc1 (centres undefined)	/	5.6	/	0.312	/	1.8
CCOC(=O)N1CCN(C(=O)CSCC(=O)Nc2nc(-c3cccs3)cs2)CC1	78.8*	5.8	3.0	-0.673	i	-1.7
CCOC(=O)c1ccc(N=C2C(=S)N(c3ccc(C(=O)OCC)cc3)C(=N)N2/N=C/c2ccccc2)cc1	100.2*	43.4	2.7	0.127	i	-1.5
O=C(NCc1ccc(Cl)cc1)c1noc2c1CCCCC2	-6.1	41.9	3.3	-0.455	i	-1.3
CC1(OC(=O)CCc2ccccc2)C(=O)C=C2C=C(c3ccc(C#N)cc3)N(C3CCCC3)C=C2C1=O (centres undefined)	/	-5.0	/	-0.901	/	-0.1
CCCCCCn1ccc(=N)cc1	2.1	/	2.9	1.68	i	1.7
O=C(c1cc(NC(=O)C23CC4CC(CC(C4)C2)C3)cc(NC(=O)C23CC4CC(CC(C4)C2)C3)c1)N1CCCCC1	91.4*	70.8*	3.3	-0.636	i	0.9
Cc1ccc(-n2ncc(N(C)C)c(Cl)c2=O)cc1	-5.6	28.2	1.0	-0.118	i	/
Cc1cc(-n2c(SCC(=O)NCc3cccs3)nc3n[nH]c(C)c3c2=N)ccc1Cl	3.9	81.0*	5.0	0.885	i	-0.3
COc1ccc(C(=O)c2nccc3ccccc23)cc1	-0.4	10.0	7.4	0.333	i	-2.4
